Screens as filed in PubChem BioAssay.
Rows were chosen to be rich in hits. Some 1.8% of all compounds tested hit in one or more screens of this group.
ABHD4 inh = inhibits mouse alpha/beta hydrolase domain 4. Q8VD66. purified mABHD4, FP-Rh probe fluorescence polarization. inhibition, % at 8.92 µM. 370,000 tested, 0.54% active. AID 720543;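 active = inhibition exceeding the mean over every tested compound plus 3 SD, cut at about 30% in these data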
Target sequence (Q8VD66 whole entry, looked up, the tested form may be a part): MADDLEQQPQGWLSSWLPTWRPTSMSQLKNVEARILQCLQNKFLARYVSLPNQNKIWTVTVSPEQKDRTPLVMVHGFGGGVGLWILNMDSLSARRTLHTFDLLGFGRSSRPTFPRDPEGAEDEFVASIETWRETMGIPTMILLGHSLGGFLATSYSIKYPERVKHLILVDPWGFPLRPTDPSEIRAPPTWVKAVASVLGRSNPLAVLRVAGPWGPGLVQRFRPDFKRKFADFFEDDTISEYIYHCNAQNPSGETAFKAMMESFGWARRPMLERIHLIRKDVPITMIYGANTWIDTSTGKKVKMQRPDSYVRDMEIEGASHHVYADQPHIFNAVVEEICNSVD
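Material: mouse ABHD4 enzyme, wild type; Benchmarks: S159A mutant high control, sample median low control; Buffer or medium: HEPES pH 7.0, NaCl, Pluronic buffer; Signal: fluorescence polarization; Read-out: percent inhibition of probe binding, normalized to plate controls; Timing: pre-incubation 45 min, probe exposure 60 min, at 25 °C; Dosing: 8.92 µM, single dose.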
HTRA1 inh = HTRA1 (human) protease inhibition | Q92743 | recombinant HTRA1, FP-rhodamine activity-based probe, fluorescence polarization | inhibition, % at 5.96 µM | 340,000 tested, 0.5% active; in the data active = inhibition above about 36%
DDE Tn7 FP inh = inhibitors of Tn7 peptide binding to human fibrin DD(E); P02675; FP displacement of FITC-Tn7 peptide from fibrin DD(E); 0% = median of compound wells per plate; inhibition, % at 8.3 µM; 370,000 tested, 0.13% active; AID 720508;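 active = inhibition above the mean of compounds falling within the control limits plus 3 SD of them, cut at about 14% in these data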
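assay system = human clot-derived fibrin DD(E) complex | quantity = Fibrin-DD(E) at 2 µM final | timing = 10 min preincubation, 3 h with tracer, room temperature | signal = fluorescence polarization | measure = percent inhibition | benchmarks = high control wells with 10 µM unlabelled Aha-Tn7 peptide (full inhibition) | replicates = singlicate testing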
SIAE inh = blocks human sialic acid acetylesterase. inhibition, % at 9.66 µM. AID 1053197. 370,000 tested, 0.69% active. SIAE FP-Rh probe binding, fluorescence polarization;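 active = inhibition above a cutoff: mean of compounds within the control limits plus 3 SD of those, cut at about 17% in these data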
TCR CD3 inh = blocks the human TCR-CD3 interaction | TAMRA-labeled TCR probe fluorescence, biochemical | inhibition, % at 9.4 µM | 360,000 tested, 0.37% active | AID 651800; in the data active = inhibition above about 19%;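 note: recombinant mutant TCR 2C K166C tagged with TAMRA read by polarization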
DDE Tn6 FP inh = DD(E)-Tn6 binding inhibition, primary FP screen; Fibrin DD(E) TRITC-Tn6 fluorescence polarization displacement; inhibition, % at 8.3 µM; 370,000 tested, 0.21% active;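 active = inhibition above a per-campaign cutoff: mean of compounds within control limits plus 3 SD, cut at about 15% in these data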
mABHD4 conf = confirmation of mouse ABHD4 inhibitors | shares compounds with ABHD4 inh | purified mABHD4, FP-Rh probe fluorescence polarization | inhibition, % at 8.92 µM | 1,800 tested, 55% active | AID 720658;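 active = mean inhibition across replicates above the hit cutoff set in the primary screen, cut at about 30% in these data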
Each line names hits and unclear results; the compound was inactive in the other large screens (follow-up assays come after a bar, where shown).

OCCN(CCO)c1cc2c3ccccc3ccc2c2ccccc12	ABHD4 inh 30.3 | mABHD4 conf inactive
Cc1cc(C)cc(C(O)c2ncc(-c3ccccc3F)[nH]2)c1 (stereo not drawn)	none (no result: HTRA1 inh)
O=C(NNC(=O)c1ccccn1)c1cccc([N+](=O)[O-])c1	ABHD4 inh 32.3 | mABHD4 conf inactive
COc1cc(CC(=O)Nc2cc(S(=O)(=O)N3CCOCC3)ccc2N2CCCC2)cc(OC)c1OC	none
O=C(NCC1CCOCC1)c1ccc2nc(Cc3cccc(Cl)c3)oc2c1	none
Cc1cc(Cl)ccc1-c1cc2nc(NCCCN(C)C)n(C)c(=O)c2s1	none (no result: HTRA1 inh)
Cc1c(C)n2c(SCC(=O)NC3CCCCC3)nnc2[nH]c1=O	ABHD4 inh 30.6 | mABHD4 conf inactive
Cc1c(C(=O)N2CCN(CCc3ccccn3)CC2)oc2ccc(F)cc12	none
CCN(CC)C(=O)c1sc2nc(Cc3ccccc3)[nH]c(=O)c2c1C	ABHD4 inh 36.8 | mABHD4 conf 39.5
Nc1[nH]c(C(=O)c2ccccc2)c(-c2ccc3c(c2)OCO3)c1C(=O)NCCc1c[nH]c2ccccc12	ABHD4 inh 33.3 (no result: HTRA1 inh) | mABHD4 conf 39.0
COc1ccc(Br)cc1/C=N/N1C(=O)CSC1=S	none
O=C(Nc1ccc(F)cc1)c1nc2c(nnn2Cc2cccc3ccccc23)c(=O)[nH]1	none
CCOC(=O)c1c(C)n(-c2ccc(C)cc2)c2c(C(C(C)=O)C(=O)O)c(Br)c(O)c(O)c12 (stereo not drawn)	ABHD4 inh 41.4 | mABHD4 conf 30.6
O=c1[nH]c(S)c(/C=C2\C=Nc3ccccc32)s1	ABHD4 inh 30.1 (no result: HTRA1 inh) | mABHD4 conf 35.4
CC(C)[C@H](NC(=O)OC(C)(C)C)c1nnc(S(=O)(=O)Cc2c(F)cccc2Cl)o1	ABHD4 inh 31.3 | mABHD4 conf inactive
COc1ccc(NC(=O)c2ccccc2NC(=O)NC2CCCCC2)cc1	ABHD4 inh 46.8 | mABHD4 conf inactive
Nc1[nH]c(C(=O)c2ccccc2)c(-c2ccc(Cl)cc2)c1C(=O)NCCc1c[nH]c2ccccc12	ABHD4 inh 30.6 (no result: HTRA1 inh) | mABHD4 conf inactive
CCCCNC(=O)C1(C(C)=O)CC(C(=O)OCC)=NO1 (stereo not drawn)	none (no result: HTRA1 inh, TCR CD3 inh)
COc1ccc(CCN(C)C2CCCN(C(=O)Cn3cccn3)C2)cc1OC (stereo not drawn)	none
N[C@@H](Cc1cc(I)c(O)c(I)c1)C(=O)O	ABHD4 inh 51.0 | mABHD4 conf 80.4
Cn1c(NC2=NC3(CCCC3)C3=C(CCCC3=O)N2)nc2ccccc21	none (no result: HTRA1 inh, TCR CD3 inh)
Cc1cc(NCc2ccccn2)n2ncc(-c3ccc(Cl)cc3)c2n1	ABHD4 inh 48.1 (no result: HTRA1 inh) | mABHD4 conf 63.9
CCCCN1C(=O)N2Cc3cc(OC)ccc3C2CS1(=O)=O (stereo not drawn)	none (no result: HTRA1 inh, TCR CD3 inh)
Nc1[nH]c(C(=O)c2ccccc2)c(-c2ccc(Cl)c(F)c2)c1C(=O)NCCc1c[nH]c2ccccc12	ABHD4 inh 40.1 (no result: HTRA1 inh) | mABHD4 conf 42.6
Cc1cccc(NC(=O)NNC(=O)c2ccccn2)c1	ABHD4 inh 30.4 | mABHD4 conf inactive
COc1ccc(CCNC(=O)c2ccc3c(c2)ncn3C2CCCCC2)cc1	none (no result: HTRA1 inh, TCR CD3 inh)
Cc1cc(NCc2ccccn2)n2ncc(-c3ccccc3)c2n1	ABHD4 inh 45.2 | mABHD4 conf 46.6
CN1C(=O)c2cccc(NCCCN3C(=O)c4ccccc4C3=O)c2C1=O	none
CCCCc1ncc(CN2CCC(n3nccc3NC(=O)C(OC)c3ccccc3)CC2)[nH]1 (stereo not drawn)	none
Cc1cccc(N(CC(=O)NCc2ccc3c(c2)OCO3)C(=O)CCC(=O)Nc2ccccn2)c1	ABHD4 inh 39.9 | mABHD4 conf inactive
CC(=O)Oc1ccc(C(=O)Cc2ccc3ccccc3n2)c(O)c1C	none
